# The list is a sample of the results.
# HKDC1 act = HKDC1 (human) hexokinase activation; Q2TB90; activity change, negative = activation, % at 20 µM; actives 0.056% (n = 340,000); recombinant HKDC1, G6PDH/diaphorase resazurin fluorescence; active compounds read low;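 active = activation of 40% or more at 20 µM, a change of -40% or lower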
#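 System: in-house human HKDC1 enzyme, G6PDH and diaphorase coupling enzymes; Quantity: 5 µg/mL HKDC1 final; Buffer or medium: Tris/MgCl2 buffer, pH 8.0; Dosing: single compound dose of 20 µM, 1% DMSO final; Times: 90 min reaction at room temperature, dark; Detection: coupled resazurin-to-resorufin fluorescence, Ex 525/Em 613 nm.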
# The depositor's hits bear a star.
SMILES,HKDC1 act
N#CC1=C(N)Oc2c(c(=O)sc3ccccc23)C1c1ccncc1 (stereo not drawn),-58*
Cn1c(=O)c2c(nc(N/N=C/c3c(O)n(C4CCCCC4)c(=S)[nH]c3=O)n2C)n(C)c1=O,-46*
NC(=O)c1ccc(N=Cc2c(O)n(Cc3ccco3)c(=O)[nH]c2=O)cc1,36
O=C1NC(=S)N(c2ccc(F)cc2)C(=O)/C1=C\c1ccoc1,51
COC(=O)C1=C(C(=O)OC)SC2(S1)C(C(=O)OC)=C(C(=O)OC)Sc1c2ssc1=O,-109*
N#CC(C#N)=Cc1ccc(C=C(C#N)C#N)cc1,38
O=C1CC=C2C3CC4N(CCC45c4cc(O)c(O)cc4N1C25)CC3=CCBr (stereo not drawn),45
COc1ccc(OC)c(N2C(=O)/C(=C/c3ccco3)C(=O)NC2=S)c1,82
Cc1cc(/C=C2\C(=O)NC(=O)N(c3ccc(Cl)cc3)C2=O)c(C)n1-c1sc2c(c1C#N)CCCC2,69
COc1ccc(/C=C2\C(=O)NC(=S)N(C)C2=O)cc1C,36
CCn1nc(-c2ccccc2)nc2c(=O)n(C)c(=O)nc1-2,-83*
O=C(O)CC1OCC=C2CN3CCC45C6=CC(=O)C(=O)C([N+](=O)[O-])=C6NC4C1C2CC35 (stereo not drawn),43
Cc1ccc2c(C)c3ccc4ccccc4c3c[n+]2c1,-53*
CC[C@H](C)/C=C(C)/C=C/C1=CC2=C(Cl)C(=O)[C@@](C)(OC(C)=O)C(=O)C2=CO1,63
O=c1c2ccccc2[se]n1-c1ccccc1,-116*
CCOC(=O)c1c(-n2c(C)cc(/C=C3\C(=O)NC(=O)N(C)C3=O)c2C)sc2c1CCCC2,51
O=C1C=CC(=O)C=C1,48
O=c1[nH]c(O)c(/C=C2/C=CC(c3cc(Cl)ccc3Cl)=N2)c(=O)[nH]1,40
COC(=O)C1CN(C#N)N(c2ccc(Cl)cc2)C12c1ccccc1-c1ccccc12 (stereo not drawn),87

# Source: PubChem (Sanford-Burnham Center for Chemical Genomics)
